Test results taken from ChEMBL document CHEMBL1159001, “Isolation, purification, and cytotoxicity of 5-methoxypodophyllotoxin, a lignan from a root culture of Linum flavum” (1992).
≈ marks a conversion by molar mass, not a printed value.

Columns and labels:
HeLa = test: Cytotoxicity against human HeLa cells after 4 days by trypan blue assay; format: functional; details: 96 h, read-out: ED50 (the source's name)
Summary of the method: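 HeLa cells cultured in Joklik's MEM with 10% fetal calf serum, streptomycin and penicillin G (doubling time ca. 24 h). Exponentially growing cells with >95% trypan-blue viability. Lignans were taken from 0.5 or 5 mM stocks in 96% EtOH, and 24 twofold dilutions were made in medium. 2000 cells/well, 4 days at 37°, 5% CO2. Growth was scored visually by pellet diameter against untreated controls, and ED50 (50% growth inhibition) calculated.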

[1] = Cytotoxicity against mouse EAT cells after 4 days by trypan blue assay; format: functional; details: 96 h, read-out: ED50 (the source's name)
Summary of the method: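 Murine Ehrlich ascites tumor cells grown in suspension in RPMI 1640 with 10% fetal calf serum, streptomycin and penicillin G (doubling time 12–14 h). Exponential-phase cells, viability >95% by trypan blue. Lignans came from 0.5 or 5 mM 96% EtOH stocks, in 24 twofold dilutions. 2000 viable cells/well, incubated 4 days at 37°, 5% CO2. Sedimented pellet diameters were compared visually with untreated wells, and ED50 derived as 50% growth inhibition.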

| SMILES | EC50 (HeLa) | EC50 [1] |
| --- | --- | --- |
| COc1cc([C@@H]2c3cc4c(cc3[C@H](O[C@@H]3O[C@H](CO)[C@@H](O)[C@H](O)[C@H]3O)[C@H]3COC(=O)[C@H]23)OCO4)cc(OC)c1OC | 21.8 µg/mL (≈ 37.8 µM) | 30 µg/mL (≈ 52 µM) |
| COc1cc([C@@H]2c3cc4c(c(OC)c3[C@H](O)[C@H]3COC(=O)[C@H]23)OCO4)cc(OC)c1OC | 22 µg/mL (≈ 49.5 µM) | 32 µg/mL (≈ 72 µM) |
| COc1cc([C@@H]2c3cc4c(cc3[C@@H](O[C@@H]3O[C@@H]5CO[C@@H](c6cccs6)O[C@H]5[C@H](O)[C@H]3O)[C@H]3COC(=O)[C@H]23)OCO4)cc(OC)c1O [TENIPOSIDE] | 0.3 µg/mL (≈ 0.457 µM) | 0.06 µg/mL (≈ 0.0914 µM) |
| COc1cc([C@@H]2c3cc4c(cc3[C@H](O)[C@H]3COC(=O)[C@H]23)OCO4)cc(OC)c1OC [PODOFILOX] | 20.5 µg/mL (≈ 49.5 µM) | 42.8 µg/mL (≈ 103 µM) |
| COc1cc([C@@H]2c3cc4c(cc3[C@@H](O[C@@H]3O[C@@H]5CO[C@@H](C)O[C@H]5[C@H](O)[C@H]3O)[C@H]3COC(=O)[C@H]23)OCO4)cc(OC)c1O [ETOPOSIDE] | 7.9 µg/mL (≈ 13.4 µM) | 1.1 µg/mL (≈ 1.87 µM) |
